Screening data from PubChem BioAssay.
The sample as a whole holds a higher share of hits than the screen did.
DTT redox prof – compounds producing H2O2 with reducing agent – biochemical, NIH compound library profiling, artefact control for MLSCN library redox annotation, primary screen; DTT-dependent redox cycling H2O2, phenol red/HRP absorbance; 100% = 100 µM peroxide control, 0% = buffer; activation, % at 10 µM; hit rate 0.03% among 200,000; AID 878;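 active = activation of at least 50% relative to the plate's high and low controls in the primary single-dose screen; inactive = activation below 50%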;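 note: compound incubated with DTT at 0.8 mM final as the reducing agent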
Lmaj promast – inhibitors of Leishmania major promastigote growth; Leishmania major promastigotes, resazurin fluorescence viability; hit rate 9% among 200,000; inhibition, % at 10 µM; in the data active = inhibition above about 50%;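 note: promastigotes grown with compound for 44 hours at 28 °C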
T cruzi repl – T. cruzi replication inhibition; T. cruzi beta-gal in NIH3T3, luminescence, 90 h; inhibition, % (no concentration beside the values); hit rate 1.4% among 300,000;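 active = mean inhibition across valid replicates above about 55%, limit read from the data; inconclusive = mean below that limit but half or more replicates reach it; inactive = mean below it, under half of replicates reach it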;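 note: signal also drops with host cell toxicity which is not excluded here; higher percent means less beta-gal luminescence so fewer parasites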
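System: Mouse NIH/3T3 fibroblasts infected with β-gal-expressing T. cruzi Tulahuen C4 | Quantity: NIH/3T3 cells, 5,000 per well | Reagent: 5000 reporter trypomastigotes per well | Dosing: Compound pinned at 50 nL/well, DMSO | Schedule: 3 h host attachment, then at least 90 h co-culture | Detection: GalScreen luminescence, 60 min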
MPTP block – inhibitors of mitochondrial permeability transition pore | isolated mouse mitochondria, Ca2+ swelling absorbance, 30 min | inhibition, % at 10 µM | hit rate 1.4% among 360,000;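 active = inhibition of 50% or more, scaled per plate between neutral and stimulator controls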
Lipid droplet – hepatic lipid droplet formation modulation; AML12 mouse hepatocytes, oleate lipid droplets, BODIPY imaging; inhibition, % at 6.5 µM; hit rate 0.4% among 240,000; AID 1656;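 active = lipid droplet intensity inhibited by at least 50%, with more than 500 cells counted; inconclusive = wells with under 300 cells, treated as cytotoxic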
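Assay system: AML12 hepatocytes (mouse); Probe or stimulus: oleic acid at 100 µM to induce lipid droplet formation; Dosing: compound at 6.5 µM only; Schedule: compound with oleate, overnight; Detection: fluorescence imaging, 20x objective, two fields per well; Measure: % inhibition of lipid droplet signal.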
L major 1uM – blocks Leishmania major promastigote growth at 1 uM, repeat screen. shares compounds with Lmaj promast. L. major promastigote growth, resazurin fluorescence, 48 h. inhibition, % at 1 µM. hit rate 13% among 1,100. AID 1258;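 active = inhibition above about 50% in both repeat tests, limit read from the data; inconclusive = one repeat under the set limit, the other over it; inactive = both repeats under the set limit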
Large screens that a line does not name were inactive (follow-up assays come after a bar, where shown).

CC1=Nc2ccccc2/C1=C/c1sc(=N)n(-c2nccs2)c1O	Lmaj promast 100, T cruzi repl 63 (no result: Lipid droplet) | L major 1uM inactive
Cc1ccc(S(=O)(=O)N2C3CC(c4ccccc4)N(S(=O)(=O)c4cccc(Cl)c4)CC3C(=O)C[C@H]2c2ccccc2)cc1 (stereo partly specified)	none (no result: DTT redox prof, Lmaj promast, T cruzi repl, Lipid droplet)
COc1ccc(S(=O)(=O)NCc2cc(-c3ccccc3Cl)no2)cc1	none
O=C(Nc1cccnc1)C1CC(=O)N(c2ccc(F)cc2)C1 (stereo unspecified)	none (no result: DTT redox prof, Lmaj promast)
CCCCC(CC)C(=O)NCC(C)NC(=O)C(CC)CCCC (stereo unspecified)	Lmaj promast 61 | L major 1uM inactive
COc1ccccc1C(=O)NC(=O)COC(=O)c1nc(Cl)ccc1Cl	none (no result: DTT redox prof, Lmaj promast, Lipid droplet)
O=C(CN1CCN(Cc2ccccc2)CC1)c1ccc(Br)cc1	Lmaj promast 82 (no result: T cruzi repl, Lipid droplet) | L major 1uM inactive
Cc1noc(/C=C/c2ccco2)c1S(=O)(=O)N1CCC(C(=O)NCc2ccco2)CC1	Lmaj promast 77 (no result: Lipid droplet) | L major 1uM inactive
COc1ccc(CCNC(=O)CSc2nn(-c3ccccc3)c(=S)s2)cc1	none (no result: DTT redox prof, Lmaj promast)
c1ccc(-c2nc3nonc3nc2-c2ccccc2)cc1	Lmaj promast 84.0 (no result: Lipid droplet) | L major 1uM inactive
Cc1cc[n+](-c2ccccc2)c2ccccc12	none
O=C(c1cc2ccccc2o1)N1CCN(S(=O)(=O)c2cccs2)CC1	Lmaj promast 72 | L major 1uM inactive
Cc1[nH]c2c(Br)cccc2c1[C@H]1[C@@H](CC#N)C1(C)C	Lmaj promast 99 | L major 1uM inactive
O=C(CSc1ncc(C(=O)O)n1-c1ccc(F)cc1)NCc1ccc2c(c1)OCO2	none
O=c1c2sc3nc(N4CCOCC4)c4c(c3c2ncn1CCc1ccccc1)CCCC4	Lmaj promast 74 (no result: T cruzi repl, Lipid droplet) | L major 1uM inactive
COc1ccc(-c2cc3nc(-c4ccccc4)cc(N4CCC5(CC4)OCCO5)n3n2)cc1	Lmaj promast 80 (no result: Lipid droplet) | L major 1uM inactive
COc1ccc(C(=O)C(CN2CCOCC2)c2ccccc2)cc1F (stereo unspecified)	Lmaj promast 100.5 (no result: Lipid droplet) | L major 1uM 85.7
CCCOc1ccc(/C=N/Nc2cccc([N+](=O)[O-])c2)c(O)c1	none
ClCc1nnc(-c2ccccc2)o1	Lmaj promast 101 | L major 1uM inactive
COc1ccccc1/C=C/CN1CCCC(CO)(Cc2cccc(Cl)c2)C1 (stereo unspecified)	Lmaj promast 82.3 | L major 1uM inactive
Cc1ccc(-c2csc(=S)n2CC(=O)OCC(=O)NC(C)C(C)C)cc1 (stereo unspecified)	Lmaj promast 64 (no result: Lipid droplet) | L major 1uM inactive
O=c1c2ccccc2nc2c3ccccc3c(NCCN3CCOCC3)nn12	Lmaj promast 100 (no result: MPTP block) | L major 1uM inactive
Cc1cccc(OCCn2c(NC(=O)c3ccco3)nc3ccccc32)c1	Lmaj promast 97, T cruzi repl 60 | L major 1uM 87
CCC(C)C(NC(=O)OCc1ccccc1)C(=O)NC(Cc1ccc(O)cc1)C(=O)OC (stereo unspecified)	none
CC(=O)OC1C(N2CCCCC2)c2c(ccc(/C=C/C(=O)N3CCCCC3)c2O)OC1(C)C (stereo unspecified)	Lmaj promast 73.0 | L major 1uM inactive
O=C(O)c1ccc2c3c(ncnc13)-c1ccccc1C2=O	Lmaj promast 98 (no result: MPTP block, Lipid droplet) | L major 1uM inactive
O=C(CN1CCOCC1)N(c1ccccc1)c1ccc2ccccc2c1	none (no result: Lipid droplet)
COC(=O)C1=C(O)/C(=C\c2ccc(CNS(=O)(=O)c3ccccc3)o2)N=C1C	none
Nc1nsc2ccccc12	Lmaj promast 100.4, T cruzi repl inconclusive | L major 1uM 95.1
O=C(NN1CCOCC1)NC12CC3CC(CC(C3)C1)C2	none (no result: DTT redox prof, Lmaj promast)
Nn1c(-c2ccccc2Cl)nnc1-c1ccccc1Cl	Lmaj promast 76 (no result: T cruzi repl) | L major 1uM inactive
CCC(=O)N1CCN(c2ccnc3cc(Cl)ccc23)CC1	none (no result: DTT redox prof, Lmaj promast)
Cc1cccc(NC(=O)C(=O)NCC2CCCO2)c1 (stereo unspecified)	none
O=C(C[C@@H]1C/C=C\C[C@@H](Cc2ccc(F)cc2)C(=O)OCCNC1=O)N[C@H](CO)Cc1ccccc1	none (no result: DTT redox prof, Lmaj promast, T cruzi repl, Lipid droplet)
CCN(CC(O)Cn1c2ccccc2c2ccccc21)S(=O)(=O)c1ccc(C)cc1 (stereo unspecified)	Lmaj promast 100 | L major 1uM inactive
O=C1CN(S(=O)(=O)c2cccc(Br)c2)CCN1	none (no result: DTT redox prof, Lmaj promast, T cruzi repl, Lipid droplet)
Cc1ccc(NC(=O)c2ccc(Br)o2)cc1S(=O)(=O)N(C)C	Lmaj promast 59.7 | L major 1uM inactive
COC(=O)C[N+](C)(C)CC#Cc1ccccc1	Lmaj promast 52.9 | L major 1uM inactive
Cc1ccc(S(=O)(=O)NC(N)=NCCc2ccc(Cl)cc2)cc1C	Lmaj promast 51.5 | L major 1uM inactive
COc1cc(C2C(C#N)=C(N)OC3=C2C(=O)CC(C)(C)C3)ccc1OCCN1CCOCC1 (stereo unspecified)	none (no result: DTT redox prof, Lmaj promast)
CC(Oc1ccc(Cl)cc1Cl)C(=O)Nc1cccnc1 (stereo unspecified)	none
Cc1ccc(N/N=C(\C#N)C(=N)N2CCCCCC2)cc1	Lmaj promast 61 | L major 1uM inactive
CCn1c2ccccc2c2nn(C)c(=N)nc21	Lmaj promast 95.7 | L major 1uM inactive
CN(C)c1nc(-c2ccccn2)nnc1-c1ccccc1	Lmaj promast 100 | L major 1uM 74
O=C(Nc1ncccn1)c1ccc([N+](=O)[O-])cc1[N+](=O)[O-]	none (no result: DTT redox prof, Lmaj promast, Lipid droplet)
CC(C)Cc1nc2ccccc2n1CCc1ccccc1	Lmaj promast 56 | L major 1uM inactive
CCCc1noc2c1/C(=N\O)CC(c1ccccc1)C2 (stereo unspecified)	none
CCOC(=O)c1c(CSC(=N)N)n(-c2ccc(C)cc2)c2cc(Br)c(OC(C)=O)cc12	Lmaj promast 53 (no result: Lipid droplet) | L major 1uM inactive
COC(=O)C(CC(=O)c1ccc(Br)cc1)n1ccnc1 (stereo unspecified)	Lmaj promast 78.8 (no result: MPTP block) | L major 1uM inactive
Cc1oc(-c2ccc3c(c2)OCCO3)cc1C(=O)NC(Cc1ccccc1)C(=O)O (stereo unspecified)	none
Cc1nc2ccc(Cl)cc2c(-c2ccccc2)c1CC(=O)O	Lmaj promast 53.6 | L major 1uM inactive
COC(=O)c1cc2ccsc2n1Cc1nc(-c2ccc(OC)cc2)oc1C	Lmaj promast 99.9 | L major 1uM 93.5
CCCCSc1nnc(-c2ccc(C)cc2)c2ccccc12	Lmaj promast 91.3 | L major 1uM inactive
COc1ccc(C2C(C#N)=C(C)NC3=C2C(=O)CC(C)(C)C3)cc1 (stereo unspecified)	none (no result: Lipid droplet)
Cn1c(C(=O)N2CCC(C(=O)NCc3ccccc3)CC2)cc2sccc21	none (no result: DTT redox prof, Lmaj promast)
O=C(O)CC1(CC(=O)Nc2ccccc2Br)CCCC1	none (no result: DTT redox prof, Lmaj promast, Lipid droplet)
Nc1nc(Nc2ccccc2)nc(NC2CCCCC2)c1[N+](=O)[O-]	none (no result: DTT redox prof, Lmaj promast)
Cc1ccc(NC(=O)Nc2sc(=S)n(C)c2C)cc1	Lmaj promast 58.6 | L major 1uM inactive
O=C(NCC(c1ccco1)N1CCc2ccccc2C1)c1ccc(Br)cc1 (stereo unspecified)	none (no result: DTT redox prof, Lmaj promast, Lipid droplet)
